From ChEMBL document CHEMBL1154512, “PA-824 kills nonreplicating Mycobacterium tuberculosis by intracellular NO release” (2008)
In brackets after ≈: the same amount, converted by molar mass.

Legend:
[1] = system: Mycobacterium tuberculosis; assay: Bactericidal activity against Mycobacterium tuberculosis H37Rv under aerobic condition by broth dilution method; type: functional
Outline: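 MIC taken as the micromolar concentration inhibiting 99% of growth of an Mtb inoculum.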

[2] = system: Mycobacterium tuberculosis; assay: Mycobactericidal activity against Mycobacterium tuberculosis H37Rv assessed as minimum anaerobicidal concentration required for 1 log reduction in bacterial numbers after 1 week under hypoxic non replicating condition; type: functional
Outline: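 Mtb adapted to hypoxia was exposed to compound for 1 week. MAC taken as the micromolar concentration giving a 1 log drop in bacterial numbers.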

[3] = molecular target: Deazaflavin-dependent nitroreductase (Mycobacterium tuberculosis) (UniProt P9WP15); assay: Ratio of Kcat to Km for Mycobacterium tuberculosis Rv3547 expressed in Escherichia coli co-transfected with maltose-binding fusion protein
Outline: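 Ddn (Rv3547) expressed in E. coli as a maltose-binding protein fusion and purified on amylose resin. Activity followed as time- and enzyme-dependent reoxidation of reduced F420 (F420H2), with the nitroimidazole as substrate. Kinetic values given as kcat/Km (min–1 μM–1).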

[4] = molecular target: Deazaflavin-dependent nitroreductase (Mycobacterium tuberculosis) (UniProt P9WP15); assay: Binding affinity to Mycobacterium tuberculosis Rv3547 assessed as nitrous acid production by Griess method in presence of cofactor F420H2
Outline: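 Purified Ddn incubated with the nitroimidazole and F420H2. Reduction monitored as nitrite formation, read with Griess reagent.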

Sequence of Deazaflavin-dependent nitroreductase (Mycobacterium tuberculosis) (P9WP15 whole entry, the tested form may be a part): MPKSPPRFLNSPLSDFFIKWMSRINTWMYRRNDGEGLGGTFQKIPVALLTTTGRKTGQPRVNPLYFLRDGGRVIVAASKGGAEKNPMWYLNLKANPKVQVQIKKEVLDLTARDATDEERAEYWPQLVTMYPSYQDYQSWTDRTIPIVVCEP

SMILES	MIC99 [1] [µM]	Activity [2] [µM]	Ratio [3]	Activity [4]
O=[N+]([O-])c1cn2c(n1)NC[C@@H](OCc1ccc(OC(F)(F)F)cc1)C2	0.8 (≈ 0.287 µg/mL)	130	–	–
O=[N+]([O-])c1cn2c(n1)OC[C@@H](NCCCCc1ccc(OC(F)(F)F)cc1)C2	0.04 (≈ 0.016 µg/mL)	8.1	–	–
O=[N+]([O-])c1cn2c(n1)OC[C@@H](NCCCc1ccc(OC(F)(F)F)cc1)C2	0.08 (≈ 0.0309 µg/mL)	3.1	–	–
O=[N+]([O-])c1cn2c(n1)OC[C@@H](NCc1ccc(OCc3ccc(OC(F)(F)F)cc3)cc1)C2	0.16 (≈ 0.0743 µg/mL)	2.1	–	–
O=[N+]([O-])c1cn2c(n1)SC[C@@H](OCc1ccc(OC(F)(F)F)cc1)C2	1.2 (≈ 0.45 µg/mL)	25	–	–
O=[N+]([O-])c1cn2c(n1)OC[C@@H](NCCc1ccc(OC(F)(F)F)cc1)C2	0.04 (≈ 0.0149 µg/mL)	2	–	–
O=[N+]([O-])c1cn2c(n1)OC[C@@H](NCc1ccc(OC(F)(F)F)cc1)C2	0.4 (≈ 0.143 µg/mL)	8	–	–
CCCCc1ccc(CN[C@@H]2COc3nc([N+](=O)[O-])cn3C2)cc1	0.78 (≈ 0.258 µg/mL)	75	–	–
O=CN1CC(OCc2ccc(OC(F)(F)F)cc2)Cn2cc([N+](=O)[O-])nc21 (single isomer, unassigned)	6.3 (≈ 2.43 µg/mL)	31	–	–
O=[N+]([O-])c1cn2c(n1)OC[C@H](OCc1ccc(OC(F)(F)F)cc1)C2	110 (≈ 39.5 µg/mL)	250	0.016	–
O=[N+]([O-])c1cn2c(n1)OC[C@@H](OCc1ccc(OC(F)(F)F)cc1)C2 [PRETOMANID]	0.8 (≈ 0.287 µg/mL)	12	0.145	Dose-dependent effect
